Measured values published in ChEMBL document CHEMBL4311948, “Exploring the Natural Piericidins as Anti-Renal Cell Carcinoma Agents Targeting Peroxiredoxin 1” (J Med Chem, 2019).
Activity calls are given as the source filed them. The calls are words filed in the database; no cut-off is given here.

Tests used:
Mus musculus = assay: Up regulation of PRDX1 expression in human ACHN cells xenografted Balb/c nu/nu mouse at 0.8 mg/kg, ip administered once daily for 21 days measured post-last dose by immunoblot analysis; type: functional, organism-based
Outline: (§1)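 Male athymic Balb/c nu/nu mice, four weeks old, acclimatised 1 week. 10^7 ACHN cells in 0.2 mL PBS injected into the right flank. At about 150 mm3, mice randomised into PBS control or 0.8 mg/kg groups, dosed ip daily for three weeks. Tumours measured by caliper (volume = 0.5 × L × W²) with body weight recorded. Endpoint tumour weight, sections stained by H&E and TUNEL. Tissue lysed for immunoblot.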

ACHN [1] = assay: Induction of apoptosis in human ACHN cells assessed as late apoptotic cells at 50 nM measured after 48 hrs by Annexin V-FITC/propidium iodide staining based flow cytometry (reference value: 0%); type: functional
[2] = target: T1, Peroxiredoxin-1 (Homo sapiens) (UniProt Q06830); assay: Induction of PRDX1 nuclear translocation in human ACHN cells at 25 to 50 nM measured after 24 hrs by DAPI staining-based microscopic analysis; type: cell-based
T1 sequence (whole entry): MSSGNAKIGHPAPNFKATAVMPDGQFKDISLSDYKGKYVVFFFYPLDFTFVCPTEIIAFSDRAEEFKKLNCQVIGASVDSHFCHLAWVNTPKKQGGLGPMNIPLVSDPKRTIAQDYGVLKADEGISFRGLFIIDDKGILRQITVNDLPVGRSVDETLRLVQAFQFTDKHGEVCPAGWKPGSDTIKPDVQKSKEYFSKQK
Outline: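 ACHN cells exposed 24 h to 25 or 50 nM, fixed in 4% paraformaldehyde 10 min and permeabilised with 0.5% Triton X-100. Blocked with 10% FBS, 4 °C, 12 h. Stained with anti-PRDX1 overnight, FITC secondary 2 h RT, DAPI nuclear counterstain. Confocal imaging scored mean fluorescence intensity (n = 9).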

ACHN [3] = assay: Cytotoxicity against human ACHN cells assessed as reduction in cell viability measured after 72 hrs by CCK8 assay; type: functional, cell-based
Outline: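 Cells were grown in 10% FBS medium: MEM for ACHN, RPMI1640 for OS-RC-2 and 786-O, DMEM for HK-2. They were seeded at 400–800 cells/well in 384-well plates and treated with a range of compound concentrations or solvent control, with sorafenib as positive control. After 72 h, CCK-8 absorbance was read at 450 nm in triplicate, and IC50 was taken from dose-response curves.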

ACHN [4] = assay: Antitumor activity against human ACHN cells xenografted in Balb/c nu/nu mouse assessed as tumor growth inhibition at 0.8 mg/kg, ip administered once daily for 21 days measured post-last dose by TUNEL staining-based assay; type: functional, organism-based; outline: as §1
ACHN [5] = assay: Down regulation of HK2 mRNA expression in human ACHN cells at 25 to 50 nM measured after 24 hrs by qRT-PCR analysis; type: functional, cell-based
ACHN [6] = assay: Cytotoxicity against human ACHN cells harboring shPRDX1 gene assessed as reduction in cell viability measured after 72 hrs by CCK8 assay; type: functional, cell-based; conditions: Homo sapiens, ACHN, 72 h; read-out: IC50
Outline: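 Transfectants were selected with puromycin (1 μg/mL), and knockdown was confirmed by immunoblot. Viability was read by CCK-8 after 72 h of compound exposure in 384-well plates at 400–800 cells/well in MEM with 10% FBS, and IC50 was taken from dose-response curves.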

ACHN [7] = assay: Antioxidant activity in human ACHN cells harboring shPRDX1 gene assessed as reduction in reactive oxygen species level at 25 to 50 nM measured after 24 hrs by Cell-rox reagent-based flow cytometry; type: functional
Outline: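 ACHN cells grown 24 h in MEM + 10% FBS, reseeded at 2 × 10^4 cells/well and exposed to 0, 25 or 50 nM for 24 h. Harvested cells loaded with CellROX oxidative stress reagent 5 μM, 30 min at 37 °C in the dark, then read by flow cytometry. shPRDX1 line: stable knockdown selected with puromycin (1 μg/mL) before dosing. Mean ± SD.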

ACHN [8] = assay: Induction of apoptosis in human ACHN cells assessed as viable cells at 50 nM measured after 24 hrs by Annexin V-FITC/propidium iodide staining based flow cytometry (reference value: 100%); type: functional; conditions: read-out: Activity
ACHN [9] = assay: Induction of apoptosis in human ACHN cells assessed as late apoptotic cells at 50 nM measured after 24 hrs by Annexin V-FITC/propidium iodide staining based flow cytometry (reference value: 0%); type: functional
ACHN [10] = assay: Induction of apoptosis in human ACHN cells assessed as necrotic cells at 50 nM measured after 24 hrs by Annexin V-FITC/propidium iodide staining based flow cytometry (reference value: 0%); type: functional

C/C=C(\C)[C@H](O)[C@H](C)/C=C(C)/C=C/C/C(C)=C/Cc1nc(OC)c(OC)c(O)c1C [PIERICIDIN A]
Activity (Mus musculus): Active | Activity (ACHN [1]): 7.4% | Activity [2]: Active | IC50 (ACHN [3]): 0.4 µM | TGI (ACHN [4]): Active | Activity (ACHN [5]): Active | IC50 (ACHN [6]): 1.6 µM | Activity (ACHN [7]): Active | viability at 0.05 µM (ACHN [8]): 81.9% | Activity (ACHN [9]): 1.3% | Activity (ACHN [10]): 15.9%
